Experimental data taken from ChEMBL document CHEMBL4265908, “Structure-activity and structure-property relationships of novel Nrf2 activators with a 1,2,4-oxadiazole core and their therapeutic effects on acetaminophen (APAP)-induced acute liver injury” (Eur J Med Chem, 2018).
Activity calls are given as the source filed them. The calls are words filed in the database; no cut-off is given here.

Assays:
[1] = biological target: T1, Nuclear factor erythroid 2-related factor 2 (Homo sapiens) (UniProt Q16236); assay: Activation of Nrf2 in human HepG2-ARE-C8 cells assessed as induction of ARE-mediated luciferase activity at 0.1 uM after 24 hrs by luciferase reporter gene assay relative to control; assay type: cell-based
T1 sequence (whole entry): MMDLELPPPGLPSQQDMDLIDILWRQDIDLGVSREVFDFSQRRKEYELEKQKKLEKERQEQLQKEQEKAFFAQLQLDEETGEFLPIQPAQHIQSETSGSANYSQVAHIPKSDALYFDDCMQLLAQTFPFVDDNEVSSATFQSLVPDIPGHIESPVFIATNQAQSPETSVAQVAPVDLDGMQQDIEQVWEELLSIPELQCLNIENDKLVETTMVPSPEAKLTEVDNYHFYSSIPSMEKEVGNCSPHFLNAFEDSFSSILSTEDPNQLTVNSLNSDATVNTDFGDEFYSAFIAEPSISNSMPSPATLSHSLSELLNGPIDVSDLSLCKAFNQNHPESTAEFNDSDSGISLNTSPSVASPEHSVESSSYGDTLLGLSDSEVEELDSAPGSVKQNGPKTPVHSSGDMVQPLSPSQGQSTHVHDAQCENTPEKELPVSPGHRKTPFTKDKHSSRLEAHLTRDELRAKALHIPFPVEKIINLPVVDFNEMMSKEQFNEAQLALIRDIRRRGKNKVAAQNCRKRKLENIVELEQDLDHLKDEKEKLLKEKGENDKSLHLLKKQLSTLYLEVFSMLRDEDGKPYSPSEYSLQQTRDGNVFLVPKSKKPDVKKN
Method in brief: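 HepG2-ARE-C8 cells stably carrying ARE-luciferase, grown in DMEM with 10% FBS at 37 °C and 5% CO2. Seeded at 5 × 10^4 cells/well, left overnight, then given compound diluted from a 10 mM DMSO stock for 24 h. Cells lysed and luciferase read as RLU. Inductivity = (RLUtest − RLUblank)/(RLUcontrol − RLUblank), with DMSO as control. Mean ± SEM of three experiments.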

Mus musculus [2] = assay: Hepatoprotective activity against APAP-induced liver injury in C57BL/6 mouse assessed as reduction in serum ALT levels administered ip for 7 consecutive days followed by APAP challenge 1 hr post last compound dose and measured after 24 hrs; assay type: functional, organism-based
Method in brief: (§1)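 Female C57BL/6 mice (20–25 g, n = 10/group) received 10, 50 or 100 mg/kg/day ip in saline for 7 days. One hour after the last dose they received APAP 300 mg/kg in saline. Killed 24 h later. Serum ALT/AST by kit. Liver homogenates (pH 7.0 phosphate) used for GSH (A420, μmol/g protein), GST (A412, U/mg protein) and SOD. Liver also analyzed by western blot (β-actin normalized), qRT-PCR (GAPDH normalized) and H&E.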

Mus musculus [3] = assay: In vivo activation of Nrf2 in APAP-induced liver injury in C57BL/6 mouse assessed as increase in HO-1 protein expression level at 10 to 100 mg/kg, ip administered for 7 consecutive days followed by APAP challenge 1 hr post last compound dose and measured after 24 hrs by Western blot analysis; assay type: functional, organism-based; method in brief: as §1
Mus musculus [4] = assay: In vivo activation of Nrf2 in APAP-induced liver injury in C57BL/6 mouse assessed as increase in NQO1 mRNA expression level administered ip for 7 consecutive days followed by APAP challenge 1 hr post last compound dose and measured after 24 hrs by qRT-PCR analysis; assay type: functional, organism-based; method in brief: as §1

- Activity [1]: 3.46
SMILES: Cc1ccc(-c2noc(-c3ccc(F)c(F)c3)n2)cn1
- Activity (Mus musculus [2]): Dose-dependent effect
- Activity (Mus musculus [3]): Active
- Activity (Mus musculus [4]): Dose-dependent effect
